Activity calls are given as the source filed them.
Experiments:
Paracentrotus lividus [1] = assay: Antimitotic activity against Paracentrotus lividus embryo assessed as cleavage arrest after 2.5 to 6 hrs post fertilization by sea urchin embryo assay; format: functional
How it was run: (§1)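 Fertilized sea urchin eggs, cultured at room temperature in filtered seawater with paddle agitation (60 rpm), exposed 10-25 min post-fertilization (45-60 min before first cleavage) to 2-fold decreasing concentrations as a monolayer, up to 2000 embryos/mL. Stocks: 5 mM in 95% EtOH, or 5-20 mM in DMSO then 10-fold diluted in 95% EtOH. Cleavage scored microscopically 2.5-6 h post-fertilization. EC = threshold concentration causing cleavage alteration with death before hatching or full arrest.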

Paracentrotus lividus [2] = assay: Antimitotic activity against Paracentrotus lividus embryo assessed as embryo spinning after 0.5 to 20 hrs post dose by sea urchin embryo assay; format: functional
How it was run: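 Free-swimming blastulae from the same culture treated just after hatching (9-12 h post-fertilization) in filtered seawater at room temperature. Final DMSO at most 0.05%, EtOH at most 1%. Tubulin destabilization scored microscopically as loss of forward movement, settling to the vessel bottom and rapid spinning about the animal-vegetal axis.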

Paracentrotus lividus [3] = assay: Antimitotic activity against Paracentrotus lividus embryo assessed as cleavage alteration after 2.5 to 6 hrs post fertilization by sea urchin embryo assay; format: functional; how it was run: as §1
Paracentrotus lividus [4] = assay: Antimitotic activity against Paracentrotus lividus embryo assessed as cleavage alteration up to 80 to 100 uM after 2.5 to 6 hrs post fertilization by sea urchin embryo assay; format: functional, organism-based
How it was run: (§2)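 Fertilized sea urchin eggs, treated 10-25 min after fertilization (45-60 min before first cleavage), exposed to 2-fold decreasing concentrations; monolayer in filtered seawater at room temperature, up to 2000 embryos/mL. Compounds from EtOH or DMSO stocks diluted in 95% EtOH; final DMSO ≤0.05%, EtOH ≤1%. Cleavage scored microscopically 2.5-6 h post-fertilization; EC = threshold concentration causing cleavage alteration with death before hatching or full mitotic arrest.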

Paracentrotus lividus [5] = assay: Antimitotic activity against Paracentrotus lividus embryo assessed as cleavage alteration up to 5 uM after 2.5 to 6 hrs post fertilization by sea urchin embryo assay; format: functional, organism-based; how it was run: as §2

| Compound | EC (Paracentrotus lividus [1]) [µM] | EC (Paracentrotus lividus [2]) [µM] | EC (Paracentrotus lividus [3]) [µM] | Activity (Paracentrotus lividus [4]) | Activity (Paracentrotus lividus [5]) |
| --- | --- | --- | --- | --- | --- |
| C/C=C/c1cc(OC)c2c(c1OC)OCO2 [ISOAPIOL] | 8 | >10 | 2 |  |  |
| COc1cc(-c2noc(-c3ccc4c(c3)OCO4)n2)cc(OC)c1OC | >4 | >4 | >4 |  |  |
| C=CCc1cc(OC)c2c(c1OC)OCO2 |  |  |  | inactive |  |
| COc1ccc(/C=C\c2cc(OC)c3c(c2)OCO3)cc1O [Combretastatin A-2] | 0.01 | 0.05 | 0.002 |  |  |
| COc1ccc(/C=C/c2cc(OC)c3c(c2)OCO3)cc1O | 0.1 | 1 | 0.02 |  |  |
| COc1ccc(/C=C\c2ccc3c(c2)OCCO3)cc1O | 0.5 | 1 | 0.02 |  |  |
| COc1ccc(-c2nnc(-c3cc(OC)c4c(c3)OCO4)[nH]2)cc1O | >4 | >5 | 2 |  |  |
| COc1ccc(/C=C/c2cc3c(c(OC)c2OC)OCO3)cc1O | 4 | 5 | 0.1 |  |  |
| COc1ccc(/C=C/c2cc(OC)c3c(c2OC)OCO3)cc1O | 4 | 5 | 0.5 |  |  |
| COc1ccc(/C=C\c2cc(OC)c(OC)c(OC)c2OC)cc1O | 0.1 | 1 | 0.02 |  |  |
| COc1ccc(/C=C\c2cc3c(c(OC)c2OC)OCO3)cc1O | 0.2 | 0.5 | 0.01 |  |  |
| COc1ccc(/C=C/c2cc(OC)c(OC)c(OC)c2OC)cc1O | 1 | 5 | 0.1 |  |  |
| COc1ccc(-c2nnc(-c3ccc(OC)c(OC)c3)o2)cc1OC | 10 | 5 | 0.5 |  |  |
| COc1ccc(/C=C\c2cc(OC)c3c(c2OC)OCO3)cc1O | 0.1 | 1 | 0.02 |  |  |
| COc1ccc(/C=C/c2cc3c(cc2OC)OCCO3)cc1O | 2 | >5 | 0.1 |  |  |
| COc1ccc(/C=C\c2cc3c(cc2OC)OCCO3)cc1O | 0.2 | 1 | 0.02 |  |  |
| COc1ccc(/C=C/c2ccc3c(c2)OCCO3)cc1O | 1 | 2 | 0.1 |  |  |
| COc1ccc(-c2nnc(-c3cc4c(c(OC)c3OC)OCO4)[nH]2)cc1O | >4 | >4 | 4 |  |  |
| C=CCc1cc2c(c(OC)c1OC)OCO2 |  |  |  | inactive |  |
| COc1ccc(-c2nc(Cc3cc(OC)c4c(c3OC)OCO4)no2)cc1O | >4 | >5 | 4 |  |  |
| COc1ccc(-c2nnc(-c3cccc(F)c3)o2)cc1OC | >4 | >5 | 1 |  |  |

| Compound | EC (Paracentrotus lividus [1]) [µM] | EC (Paracentrotus lividus [2]) [µM] | EC (Paracentrotus lividus [3]) [µM] | Activity (Paracentrotus lividus [4]) | Activity (Paracentrotus lividus [5]) |
| --- | --- | --- | --- | --- | --- |
| COc1ccc(-c2nnc(-c3cc(OC)c(OC)c(OC)c3)[nH]2)cc1O | >4 | >4 | 4 |  |  |
| COc1ccc(/C=C\c2cc(OC)c(OC)c(OC)c2)cc1OP(=O)([O-])[O-].[Na+].[Na+] [FOSBRETABULIN DISODIUM] | 0.01 | 1 | 0.005 |  |  |
| COc1ccc(-c2nc(-c3c(Cl)c(OC)c4c(c3OC)OCO4)no2)cc1O | >4 |  | >4 |  |  |
| COc1ccc(/C=C(/C(=O)O)c2cc(OC)c(OC)c(OC)c2)cc1O | >11.2 | >11.2 | >11.2 |  |  |
| COc1ccc(-c2nnc(-c3cc(OC)c(OC)c(OC)c3)o2)cc1O | >4 | >4 | >4 |  |  |
| COc1ccc(-c2nc(-c3cc(OC)c4c(c3)OCO4)no2)cc1O | >4 | >4 | 4 |  |  |
| COc1ccc(-c2nc(-c3cc(OC)c4c(c3OC)OCO4)no2)cc1O | >4 | >4 | >4 |  |  |
| C/C=C/c1cc2c(c(OC)c1OC)OCO2 [ISODILLAPIOL] | 80 | >100 | 20 |  |  |
| COc1ccc(/C=C/c2cc(OC)c3c(c2)OCCO3)cc1O | 0.1 | 2 | 0.02 |  |  |
| COc1ccc(-c2nnc(-c3cc(OC)c4c(c3OC)OCO4)[nH]2)cc1O | >4 | >4 | >4 |  |  |
| COc1ccc(/C=C\c2cc(OC)c(OC)c(OC)c2)cc1O [COMBRETASTATIN A4] | 0.01 | 0.05 | 0.002 |  |  |
| C/C=C/c1cc(OC)c2c(c1)OCO2 [ISOMYRISTICIN] | >5 | >5 | >5 |  |  |
| C/C=C/c1cc(OC)c(OC)c(OC)c1OC |  |  |  |  | inactive |
| C=CCc1cc(OC)c2c(c1)OCO2 |  |  |  | inactive |  |
| COc1cccc(-c2nnc(-c3ccc(OC)c(OC)c3)o2)c1 | 4 | 2 | 0.05 |  |  |
| COc1ccc(-c2nnc(-c3cc(OC)c4c(c3)OCO4)o2)cc1O | 2 | >5 | 0.5 |  |  |
| COc1cc(/C=C/c2cc(OC)c3c(c2OC)OCO3)ccc1O | >4 | >5 | >4 |  |  |
| COc1cc(-c2nnc(-c3cc(OC)c4c(c3)OCO4)o2)cc(OC)c1OC | 2 | >5 | 0.5 |  |  |
| COc1ccc(-c2nc(-c3cc4c(c(OC)c3OC)OCO4)no2)cc1O | >4 | >4 | >4 |  |  |
| COc1ccc(/C=C\c2cc(OC)c3c(c2)OCCO3)cc1O | 0.01 | 0.05 | 0.002 |  |  |

From ChEMBL document CHEMBL1641401, “Synthesis of antimitotic polyalkoxyphenyl derivatives of combretastatin using plant allylpolyalkoxybenzenes” (2010)
